Results as given in PubChem BioAssay AID504338 (NMMLSC, 2011).
Calls of active or inactive are those of the source.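 Rule for the calls: active = GFP response vs DMSO above 150% with enough events counted; inconclusive = fewer than 70 events counted for a yeast strain; inactive = the rest.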

Experiment: yeast TOR reporter LAP4-GFP retest – cell-based, third cherry pick, flow cytometry, confirmation (AID 504338);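 note: ratio to plate DMSO wells so 100% equals DMSO level rather than 0%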
Conditions: S. cerevisiae LAP4-GFP strain, 3 h, at 10 µM, stronger effect = higher value
Method in brief: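 Material: Saccharomyces cerevisiae strain expressing LAP4-GFP fusion protein / Compound: 10 µM, one concentration / Incubation: compound exposure for 3 h at 30 °C / Detection: high-throughput flow cytometry of GFP, single-cell scatter gate / Measure: median GFP fluorescence as percent of plate DMSO-well average / Benchmarks: rapamycin 400 ng/mL high, DMSO low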
With `CCN1CCN(c2ncnc3ccc(Br)cc23)CC1` the GFP response vs DMSO was 108% (inactive).
For `CN(C)C(=O)Oc1ccnc2cc(Cl)ccc12`, the GFP response vs DMSO was 107% (inactive).
For `CN1CCN(c2ncnc3ccc(Br)cc23)CC1`, the GFP response vs DMSO was 107% (inactive).
In the case of `Cc1ccc2c(c1N)C(=O)c1ccccc1C2=O`, the GFP response vs DMSO is reported as 104% (inactive).
In the case of `CN(C)C(=O)Oc1ccc(Cl)c2cccnc12`, the GFP response vs DMSO is reported as 106% (inactive).
With `C/C(O)=C(\C#N)C(=O)Nc1cc(Br)ccc1Br` the GFP response vs DMSO was 106% (inactive).
